Source: ChEMBL document CHEMBL3994624, “Antimalarial Pyrido[1,2-a]benzimidazoles: Lead Optimization, Parasite Life Cycle Stage Profile, Mechanistic Evaluation, Killing Kinetics, and in Vivo Oral Efficacy in a Mouse Model” (J Med Chem, 2017)
In brackets after ≈: the same amount, converted by molar mass. Activity calls are given as the source filed them. The rule behind the calls is not given here.

Key:
Ferriprotoporphyrin IX [1] = assay: Inhibition of beta hematin formation in ring stage of chloroquine-sensitive Plasmodium falciparum NF54 assessed as decrease in haemozoin level after 36 hrs by UV-vis spectra analysis
Method in brief: (§1)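 Synchronized ring-stage parasites treated with increasing drug concentrations, then cellular fractionation. Free haem and haemozoin quantified as iron (fg/cell) and compared with untreated control; significance by p-values; parasite survival overlaid.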

Ferriprotoporphyrin IX [2] = assay: Inhibition of beta hematin formation in water/NP40/DMSO solution after 5 hrs
Ferriprotoporphyrin IX [3] = assay: Inhibition of beta hematin formation in ring stage of chloroquine-sensitive Plasmodium falciparum NF54 assessed as increase in free heme level after 36 hrs by UV-vis spectra analysis; method in brief: as §1
Plasmodium falciparum [4] = assay: Anti-plasmodial activity against multidrug resistant Plasmodium falciparum K1 by [3H]-hypoxanthine incorporation assay; format: functional
Method in brief: (§2)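 P. falciparum asexual blood-stage growth inhibition by [3H]hypoxanthine incorporation; chloroquine and artesunate run as reference drugs in every experiment; IC50 given as mean of ≥2 independent experiments.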

Plasmodium falciparum [5] = assay: Anti-plasmodial activity against chloroquine-sensitive Plasmodium falciparum NF54 by [3H]-hypoxanthine incorporation assay; format: functional; method in brief: as §2
CHO = assay: Cytotoxicity against CHO cells after by MTT assay; format: cell-based; conditions: Cricetulus griseus
[6] = Selectivity index, ratio of IC50 for CHO cells to IC50 for chloroquine-sensitive Plasmodium falciparum NF54; format: toxicity; conditions: hamster, read-out: Ratio IC50
Method in brief: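 Selectivity index = IC50 CHO / IC50 PfNF54.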

[7] = Metabolic stability in Balb/c mouse liver microsomes assessed as compound remaining at 1 uM in presence of NADPH after 30 mins by LC-MS/MS analysis; format: ADME, microsome; conditions: read-out: Stability
Method in brief: (§3)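 Mouse and human liver microsomes; % compound remaining after 30 min.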

[8] = Metabolic stability in human liver microsomes assessed as compound remaining at 1 uM in presence of NADPH after 30 mins by LC-MS/MS analysis; format: ADME, microsome; conditions: read-out: Stability; method in brief: as §3
Plasmodium falciparum [9] = assay: Anti-plasmodial activity against chloroquine-sensitive Plasmodium falciparum NF54 late 4/5 stage gametocytes assessed as reduction in ATP levels after 24 hrs by BacTiter-Glo reagent based bioluminescence assay; format: functional; conditions: NF54, 24 h
Plasmodium falciparum [10] = assay: Ratio of IC50 for chloroquine-sensitive Plasmodium falciparum NF54 early 2/3 stage gametocytes to IC50 for chloroquine-sensitive Plasmodium falciparum NF54 late 4/5 stage gametocytes; format: functional
Method in brief: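 Early (stage II/III) and late (stage IV/V) gametocytes tested in parallel luciferase reporter assays; stage preference = EG IC50/LG IC50.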

Huh-7 = assay: Cytotoxicity against human HuH7 cells at 1 to 10 uM after 48 hrs by Alamarblue assay; format: cell-based; conditions: huh-7, 48 h
[11] = Kinetic solubility of the compound in FaSSIF at pH 6.5 after 2 hrs by shake flask method; format: physicochemical; conditions: read-out: Kinetic_solubility
Plasmodium falciparum [12] = assay: Anti-plasmodial activity against chloroquine-sensitive Plasmodium falciparum NF54 late 4/5 stage gametocytes after 48 hrs by luciferin-luciferase reaction based bioluminescence assay; format: functional; conditions: NF54, 48 h
Plasmodium falciparum [13] = assay: Ratio of IC50 for chloroquine-sensitive Plasmodium falciparum NF54 after 24 hrs to IC50 for chloroquine-sensitive Plasmodium falciparum NF54 after 72 hrs; format: functional
Plasmodium berghei [14] = assay: Antimalarial activity against GFP-fused Plasmodium berghei ANKA liver stage infected in HuH7 cells pretreated for 1 hr followed by parasite infection after 48 hrs by luciferase reporter gene assay; format: functional, cell-based; conditions: Huh-7
Plasmodium berghei [15] = assay: Antimalarial activity against GFP-fused Plasmodium berghei ANKA liver stage infected in HuH7 cells pretreated for 1 hr followed by parasite infection at 1 uM after 48 hrs by luciferase reporter gene assay; format: functional, cell-based
Plasmodium berghei [16] = assay: Antimalarial activity against GFP-fused Plasmodium berghei ANKA infected in mouse assessed as reduction in parasitemia at 50 mg/kg, po administered once daily for 4 days by flow cytometry relative to control; format: functional; design: scale not given: the % may be the effect or the level left
Method in brief: (§4)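 P. berghei-infected mice, 3 per group. Compound formulated in 90/10 Tween80/ethanol (v/v), diluted 10-fold with water, given orally once daily at 4, 24, 48 and 72 h post-infection. Outcomes: % parasitemia reduction versus untreated control, mean survival days, and cured/infected. Mice with <40% reduction euthanized on day 4.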

Plasmodium berghei [17] = assay: Antimalarial activity against GFP-fused Plasmodium berghei ANKA infected in mouse assessed as mouse mean survival days at 50 mg/kg, po administered once daily for 4 days; format: functional
Method in brief: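 P. berghei-infected mice (n=3 per dose) dosed orally once daily on 4 consecutive days at 4, 24, 48 and 72 h after infection; compound in 90/10 Tween80/ethanol (v/v) diluted 10-fold with water. Read-outs were % parasitemia reduction, mean survival time in days and cure; mice with <40% parasitemia reduction euthanized on day 4.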

Plasmodium berghei [18] = assay: Antimalarial activity against GFP-fused Plasmodium berghei ANKA infected in mouse assessed as protection against parasitemia at 50 mg/kg, po administered once daily for 4 days measured 30 days post infection by light microscopy; format: functional, organism-based; method in brief: as §4

IC50 (Plasmodium berghei [14])	SMILES	inhibition (Ferriprotoporphyrin IX [1])	IC50 (Ferriprotoporphyrin IX [2])	inhibition (Ferriprotoporphyrin IX [3])	IC50 (Plasmodium falciparum [4])	IC50 (Plasmodium falciparum [5])	IC50 (CHO)	selectivity ratio [6]	remaining at 0.5 h, 1 µM [7]	remaining at 0.5 h, 1 µM [8]	IC50 (Plasmodium falciparum [9])	Ratio IC50 (Plasmodium falciparum [10])	Activity (Huh-7)	solubility kinetic at 2 h [11]	IC50 (Plasmodium falciparum [12])	Ratio IC50 (Plasmodium falciparum [13])	Activity (Plasmodium berghei [15])	Activity (Plasmodium berghei [16])	MSD (Plasmodium berghei [17])	Activity (Plasmodium berghei [18])
	CCNCCNc1cc(-c2ccc(Cl)c(Cl)c2)c(C#N)c2nc3ccccc3n12	Dose-dependent effect	< 45000 nM	Dose-dependent effect	120 nM	110 nM	1550 nM	14	65%	60%	590 nM	1.2	Non-Toxic							
	CCNCCNc1cc(-c2ccc(C(F)(F)F)cc2)c(C#N)c2nc3ccccc3n12		< 45000 nM				1560 nM	13	97%	84%		2.4	Non-Toxic	< 5 µM	620 nM	<1.5				
	N#Cc1c(-c2ccc(C(F)(F)F)cc2)cc(NCCn2ccnc2)n2c1nc1ccccc12		< 45000 nM		790 nM	390 nM	10500 nM	27			1020 nM	1.1	Non-Toxic			1.5 - 2				
2850 nM	CCNCCNc1c(C)c(-c2ccc(C(F)(F)F)cc2)c(C#N)c2nc3ccccc3n12					1280 nM			80%	85%	2570 nM	0.8	Non-Toxic	< 5 µM			Active			
	CCNCCNc1cc(-c2ccc(C(F)(F)F)cc2)c(C#N)c2nc3cccc(Cl)c3n12				260 nM	140 nM	1630 nM	5	93%	89%				10 µM (≈ 4.58 µg/mL)				85%	7 days	inactive
	CCNCCNc1cc(-c2cccc(F)c2)c(C#N)c2nc3ccccc3n12				1000 nM	380 nM	5180 nM	13	100%	89%	3630 nM	1.2	Non-Toxic	25 µM (≈ 9.34 µg/mL)		<1.5		61%	24 days	
	CCN(CC)CCCC(C)Nc1cc(-c2ccc(C(F)(F)F)cc2)c(C#N)c2nc3ccccc3n12 (centres undefined)				400 nM	690 nM	2910 nM	4	32%	53%	3020 nM	0.7	Non-Toxic	85 µM (≈ 42 µg/mL)		<1.5				
